Source: ChEMBL document CHEMBL3871264, “Design of a novel thiophene inhibitor of 15-lipoxygenase-1 with both anti-inflammatory and neuroprotective properties” (Eur J Med Chem, 2016)
pKi: −log10 of the molar value. Calls of active or inactive are those of the source. The calls are words filed in the database; no cut-off is given here.

Experiments:
[1] = target: T1, Polyunsaturated fatty acid lipoxygenase ALOX15 (Homo sapiens, UniProt P16050); experiment: Competitive inhibition of human 15-LOX-1 assessed as reduction in conversion of linoleic acid to 13(S)-HpODE incubated for 10 mins followed by linoleic acid addition by Lineweaver-Burk plot analysis
T1 sequence (P16050 whole entry): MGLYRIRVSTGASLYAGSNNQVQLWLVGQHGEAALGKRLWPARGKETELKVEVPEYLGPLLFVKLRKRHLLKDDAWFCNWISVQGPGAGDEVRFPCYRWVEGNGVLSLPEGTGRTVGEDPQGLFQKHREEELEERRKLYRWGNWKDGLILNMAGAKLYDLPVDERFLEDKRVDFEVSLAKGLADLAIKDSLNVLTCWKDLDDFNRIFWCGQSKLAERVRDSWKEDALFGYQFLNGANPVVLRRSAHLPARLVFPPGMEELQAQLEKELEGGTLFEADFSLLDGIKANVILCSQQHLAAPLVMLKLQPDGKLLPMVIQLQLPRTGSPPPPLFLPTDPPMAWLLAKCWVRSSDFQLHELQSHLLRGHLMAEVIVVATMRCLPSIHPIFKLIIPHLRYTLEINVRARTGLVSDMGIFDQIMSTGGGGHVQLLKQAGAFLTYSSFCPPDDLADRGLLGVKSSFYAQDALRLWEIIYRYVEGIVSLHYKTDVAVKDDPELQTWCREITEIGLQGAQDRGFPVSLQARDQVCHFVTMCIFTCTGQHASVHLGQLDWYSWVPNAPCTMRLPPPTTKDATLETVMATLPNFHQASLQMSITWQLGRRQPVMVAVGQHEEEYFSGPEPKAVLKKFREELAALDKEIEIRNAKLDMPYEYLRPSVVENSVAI

[2] = target: T2, Polyunsaturated fatty acid lipoxygenase ALOX15 (Mus musculus) (UniProt P39654); experiment: Inhibition of 15-LOX-1 in mouse HT22 cells assessed as inhibition of glutamate-induced lipid peroxidation at 10 uM incubated for 6 to 7 hrs by BODIPY 581/591 C11 staining based FACS analysis; assay type: cell-based; conditions: HT-22
T2 sequence (whole entry): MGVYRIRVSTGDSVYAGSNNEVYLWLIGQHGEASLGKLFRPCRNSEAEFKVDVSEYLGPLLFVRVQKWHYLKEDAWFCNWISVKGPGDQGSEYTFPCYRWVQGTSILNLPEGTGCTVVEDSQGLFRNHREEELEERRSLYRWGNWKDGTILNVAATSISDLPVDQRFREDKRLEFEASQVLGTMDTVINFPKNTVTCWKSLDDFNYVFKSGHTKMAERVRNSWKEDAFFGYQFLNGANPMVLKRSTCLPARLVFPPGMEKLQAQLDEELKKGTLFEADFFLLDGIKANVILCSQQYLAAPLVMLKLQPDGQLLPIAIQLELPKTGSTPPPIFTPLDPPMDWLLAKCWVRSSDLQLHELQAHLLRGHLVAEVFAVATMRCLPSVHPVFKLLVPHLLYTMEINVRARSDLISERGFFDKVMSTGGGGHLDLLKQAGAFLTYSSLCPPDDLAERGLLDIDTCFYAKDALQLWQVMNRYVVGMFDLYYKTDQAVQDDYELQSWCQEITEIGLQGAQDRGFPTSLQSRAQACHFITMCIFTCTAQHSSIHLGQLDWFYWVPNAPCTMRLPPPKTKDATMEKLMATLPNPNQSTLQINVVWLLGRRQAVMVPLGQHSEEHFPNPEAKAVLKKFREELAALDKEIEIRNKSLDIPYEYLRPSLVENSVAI
In short: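 HT-22 cells were seeded at 5x10^4 per well and incubated overnight. They were then exposed to 4 mM glutamate in DMEM/10% FCS, with or without 10 µM test inhibitor or 1 µM PD146176, for 6-7 h or 14-16 h. Cells were stained with BODIPY 581/591 C11 at 2 µM final for 1 h at 37 °C. The red-to-green fluorescence shift was read by flow cytometry (488 nm excitation). At least 3 experiments were run, each in triplicate.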

CCCCNC(=O)c1cc(-c2ccccc2)sc1N
pKi [1]: 5.48
inhibition [2]: Active
